Measurements: ChEMBL document CHEMBL1129331, “Synthesis and physicochemical, biological, and pharmacological properties of new bile acids amidated with cyclic amino acids” (J Med Chem, 1996)
Converted amounts (≈) assume the structure as drawn.

Tests used:
[1] = Critical Micellar concentration of the compound. was determined; assay type: ADME
Procedure, shortened: (§1)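 Measured in water from surface tension, using the maximum bubble-pressure method.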

[2] = Water solubility of the compound. was determined; assay type: ADME; conditions: read-out: S
Procedure, shortened: (§2)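 Protonated form; measured on saturated solutions at pH 1.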

[3] = Relative lipophilicity was determined; assay type: physicochemical; conditions: C-18 reverse phase HPLC
Procedure, shortened: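 C-18 reverse-phase HPLC run isocratically at 0.9 mL/min. Mobile phase 65% (v/v) aqueous methanol with 2 mM ammonium acetate, pH 7, so that all bile acids are fully ionized.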

[4] = Partition coefficient (logP); assay type: physicochemical; conditions: octanol/water
Procedure, shortened: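 Octanol/water partition coefficient of the protonated species, calculated rather than measured.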

[5] = Acidity constant of the compound. was determined; assay type: ADME
[6] = Critical micellar pH of the compound. was determined
Procedure, shortened: (§3)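 20 mL of 50 mM bile salt solution titrated with 0.1 M HCl. CMpH is taken as the pH at which precipitate of the protonated form is first seen by turbidity at 500 nm. Confirmed by back-titration with 0.1 M NaOH until the suspension clears.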

cholylglycine hydrolase = experiment: The compound was incubated with cholylglycine hydrolase and tested for determining the stability towards C-24 Deamination; assay type: ADME; conditions: cholylglycine hydrolase
[7] = The compound was incubated with human stools and tested for determining the stability towards 7 dehydroxylation; assay type: ADME
Rattus norvegicus [8] = experiment: Secretion of Bile acids in Bile Fistula rats after the iv administration of compound, expressed as the residual secretion rate; assay type: ADME, organism-based; conditions: in vivo
Procedure, shortened: (§4)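 Male Sprague-Dawley rats (300-330 g), urethane-anesthetized, bile duct cannulated. After 1 h baseline, sodium salt infused via femoral vein at 10 μmol/min/kg for 1 h; bile collected at 15-min intervals for 3 h. Flow measured gravimetrically; bile acids, cholesterol and phospholipid measured enzymatically. Smax and Tmax read from secretion-time plots; Rs is the rate at hour 3. Mean ± SD, n=6.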

Rattus norvegicus [9] = experiment: Secretion of Bile in Bile Fistula rats after the iv administration of compound, expressed as the residual secretion rate i; assay type: ADME, organism-based; conditions: in vivo; procedure, shortened: as §4
Rattus norvegicus [10] = experiment: Secretion of cholesterol in Bile Fistula rats after the iv administration of compound, expressed as the residual secretion rate; assay type: ADME, organism-based; conditions: in vivo; procedure, shortened: as §4
Rattus norvegicus [11] = experiment: Secretion of phospholipid in Bile Fistula rats after the iv administration of compound, expressed as the residual secretion rate i; assay type: ADME, organism-based; conditions: in vivo; procedure, shortened: as §4
[12] = Water solubility was determined; assay type: ADME; conditions: read-out: WS; procedure, shortened: as §2
Rattus norvegicus [13] = experiment: Alkaline phosphatase in Bile Fistula rats after iv coinfusion of TCDCA and compound.; assay type: ADME, organism-based; conditions: in vivo
Procedure, shortened: (§5)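 Bile fistula Sprague-Dawley rats (200-250 g). TCDCA and test bile acid given as sodium salts, coinfused via jugular vein, each at 8 μmol/min/kg for 1 h. Bile collected at 30-min intervals for 3 h. Calcium, ALP and LDH in bile measured enzymatically; bile acid composition by HPLC (65% methanol, 15 mM ammonium acetate, pH 5.4). Mean ± SD.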

Rattus norvegicus [14] = experiment: Lactate dehydrogenase in Bile Fistula rats after iv coinfusion of TCDCA and compound.; assay type: ADME, organism-based; conditions: in vivo; procedure, shortened: as §5
[15] = Critical Micellar concentration was determined; assay type: ADME; procedure, shortened: as §1
Rattus norvegicus [16] = experiment: Bile flow in Bile Fistula rats after iv coinfusion of TCDCA and compound.; assay type: ADME, organism-based; conditions: in vivo; procedure, shortened: as §5
Rattus norvegicus [17] = experiment: Calcium output in Bile Fistula rats after iv coinfusion of TCDCA and compound.; assay type: ADME, organism-based; conditions: in vivo; procedure, shortened: as §5
Rattus norvegicus [18] = experiment: Maximum biliary secretion rate of TCDCA after iv coinfusion in Bile fistula rats.; assay type: ADME, organism-based; conditions: in vivo; procedure, shortened: as §5
Rattus norvegicus [19] = experiment: Maximum biliary secretion rate of bile acids after iv coinfusion in Bile fistula rats.; assay type: ADME, organism-based; conditions: in vivo; procedure, shortened: as §5
Rattus norvegicus [20] = experiment: Secretion of Bile acids in Bile Fistula rats after the iv administration of compound, expressed as the maximum secretion rate i; assay type: ADME, organism-based; conditions: in vivo; procedure, shortened: as §4
Rattus norvegicus [21] = experiment: Secretion of Bile in Bile Fistula rats after the iv administration of compound, expressed as the maximum secretion rate; assay type: ADME, organism-based; conditions: in vivo; procedure, shortened: as §4
Rattus norvegicus [22] = experiment: Secretion of cholesterol in Bile Fistula rats after the iv administration of compound, expressed as the maximum secretion rate i; assay type: ADME, organism-based; conditions: in vivo; procedure, shortened: as §4
Rattus norvegicus [23] = experiment: Secretion of phospholipid in Bile Fistula rats after the iv administration of compound, expressed as the maximum secretion rate i; assay type: ADME, organism-based; conditions: in vivo; procedure, shortened: as §4
[24] = The compound was incubated with human stools and tested for determining the stability towards 7-dehydroxylation; assay type: ADME, organism-based
Procedure, shortened: (§6)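 Homogenized fresh human stool (500 mg) in 5 mL chopped meat-glucose medium; bile acid added at 0.05 mM final; 37 °C. Sampled at 0–72 h and stopped with 30% KOH. Bile acids recovered by C-18 solid-phase extraction, then analyzed by TLC and by HPLC with 75% methanol/15 mM ammonium acetate, pH 5.4.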

[25] = Acidity constant was determined; assay type: ADME
[26] = Critical micellar pH was determined; procedure, shortened: as §3
[27] = The compound was incubated with human stools and tested for determining the stability towards C-24 Deamination; assay type: ADME, organism-based; conditions: in the assay text read “7-dehydroxylation” for “C-24 Deamination”; procedure, shortened: as §6

Compound: C[C@H](CCC(=O)O)[C@H]1CC[C@H]2[C@@H]3C[C@H](O)[C@@H]4C[C@H](O)CC[C@]4(C)[C@H]3CC[C@]12C [HYODEOXYCHOLIC_ACID]
- CMC [1]: 14 mM
- solubility [2]: 15 µM (≈ 5.89 µg/mL)
- rK [3]: 0.89
- logP [4]: 4.27
- pKa [5]: 5
- CMpH [6]: 8.1

Compound: C[C@H](CCC(=O)NCCS(=O)(=O)O)[C@H]1CC[C@H]2[C@@H]3[C@H](O)C[C@@H]4C[C@H](O)CC[C@]4(C)[C@H]3C[C@H](O)[C@]12C [TAUROCHOLIC ACID]
- half-life (cholylglycine hydrolase): 4 h
- half-life [7]: 6 h

Compound: CC(CCC(=O)N1CCC[C@H]1C(=O)O)C1CC[C@H]2[C@@H]3[C@@H](O)CC4C[C@H](O)CC[C@]4(C)[C@H]3CC[C@]12C (stereo partly drawn)
- Rs (Rattus norvegicus [8]): 1.6 µM/min/kg
- Rs (Rattus norvegicus [9]): 3.06 mL/h/kg
- Rs (Rattus norvegicus [10]): 28 nM/min/kg
- Rs (Rattus norvegicus [11]): 0.09 µM/min/kg
- solubility [12]: 59 µM (≈ 28.9 µg/mL)
- [ALP]max (Rattus norvegicus [13]): 30 IU/L
- [LDH]max (Rattus norvegicus [14]): 71 UI l-1
- CMC [15]: 7 mM
- Smax (Rattus norvegicus [16]): 5.82 mL/h/kg
- Smax (Rattus norvegicus [17]): 0.38 µM/min/kg
- Smax (Rattus norvegicus [18]): 3.64 µM/min/kg
- Smax (Rattus norvegicus [19]): 2.07 µM/min/kg
- Smax (Rattus norvegicus [20]): 7.9 µM/min/kg
- Smax (Rattus norvegicus [21]): 3.9 mL/h/kg
- Smax (Rattus norvegicus [22]): 52 nM/min/kg
- Smax (Rattus norvegicus [23]): 0.2 µM/min/kg
- rK [3]: 0.92
- half-life (cholylglycine hydrolase): > 72 h
- half-life [24]: > 72 h
- logP [4]: 4.41
- pKa [25]: 3.9
- CMpH [26]: 6

Compound: CC(CCC(=O)N1CCC[C@@H]1C(=O)O)C1CC[C@H]2[C@@H]3[C@H](O)[C@H](O)C4C[C@H](O)CC[C@]4(C)[C@H]3CC[C@]12C (stereo partly drawn)
- Rs (Rattus norvegicus [8]): 1.8 µM/min/kg
- Rs (Rattus norvegicus [9]): 2.28 mL/h/kg
- Rs (Rattus norvegicus [10]): 23 nM/min/kg
- Rs (Rattus norvegicus [11]): 0.26 µM/min/kg
- solubility [12]: 60 µM (≈ 30.3 µg/mL)
- [ALP]max (Rattus norvegicus [13]): 34 IU/L
- [LDH]max (Rattus norvegicus [14]): 48 UI l-1
- CMC [15]: 30 mM
- Smax (Rattus norvegicus [16]): 6 mL/h/kg
- Smax (Rattus norvegicus [17]): 0.39 µM/min/kg
- Smax (Rattus norvegicus [18]): 5.07 µM/min/kg
- Smax (Rattus norvegicus [19]): 3.41 µM/min/kg
- Smax (Rattus norvegicus [20]): 6 µM/min/kg
- Smax (Rattus norvegicus [21]): 3.6 mL/h/kg
- Smax (Rattus norvegicus [22]): 52 nM/min/kg
- Smax (Rattus norvegicus [23]): 0.28 µM/min/kg
- rK [3]: 0.85
- half-life (cholylglycine hydrolase): > 72 h
- half-life [27]: > 72 h
- logP [4]: 3.71
- pKa [25]: 3.9
- CMpH [26]: 6.6

Compound: CC(CCC(=O)NCC(=O)O)C1CC[C@H]2[C@@H]3C[C@H](O)C4C[C@H](O)CCC4(C)[C@H]3CCC12C (stereo partly drawn)
- half-life (cholylglycine hydrolase): 5 h
